Experiment [1] can be described thus: Growth inhibition of DLA cells at 31.25 ug/mL after 3 hrs. Format: functional. As to conditions: Mus musculus. The gist of the method:
(§1)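 DLA and EAC cells passaged intraperitoneally in albino mice, harvested after 15–20 days and adjusted to 1 × 10⁶ cells/mL. Dilutions in Dulbecco's medium (500–31.25, some down to 3.91 µg/mL; 5-FU reference) mixed 1:1 with cells and held 3 h at 37 °C. Trypan blue exclusion gave % growth inhibition; CTC50 by graphical extrapolation.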

A short description of experiment [2]: Growth inhibition of EAC cells at 3.91 ug/mL after 3 hrs. It is filed as functional. As to conditions: Mus musculus, Ehrlich. The gist of the method:
as §1

The nature of experiment [3]: Growth inhibition of EAC cells at 250 ug/mL after 3 hrs. It is filed as functional. As to conditions: Mus musculus, Ehrlich. The gist of the method:
as §1

Experiment [4] in a line: Growth inhibition of EAC cells at 7.81 ug/mL after 3 hrs. Format: functional. As to conditions: Mus musculus, Ehrlich. The gist of the method:
as §1

Experiment [5] in a line: Growth inhibition of EAC cells after 3 hrs. It is filed as functional. As to conditions: Mus musculus, Ehrlich. The gist of the method: as §1
A short description of experiment [6]: Growth inhibition of DLA cells after 3 hrs. As to conditions: Mus musculus. Format: functional. The gist of the method:
as §1

The nature of experiment [7]: Growth inhibition of DLA cells at 15.63 ug/mL after 3 hrs. As to conditions: Mus musculus. It is filed as functional. The gist of the method:
as §1

Experiment [8] in a line: Growth inhibition of EAC cells at 15.63 ug/mL after 3 hrs. Format: functional. As to conditions: Mus musculus, Ehrlich. The gist of the method:
as §1

A short description of experiment [9]: Growth inhibition of DLA cells at 7.81 ug/mL after 3 hrs. It is filed as functional. As to conditions: Mus musculus. The gist of the method: as §1
The nature of experiment [10]: Growth inhibition of DLA cells at 62.5 ug/mL after 3 hrs. Format: functional. As to conditions: Mus musculus. The gist of the method: as §1
The nature of experiment [11]: Growth inhibition of DLA cells at 3.91 ug/mL after 3 hrs. Format: functional. As to conditions: Mus musculus. The gist of the method: as §1
Experiment [12] in a line: Growth inhibition of EAC cells at 500 ug/mL after 3 hrs. Format: functional. As to conditions: Mus musculus, Ehrlich. The gist of the method: as §1
For experiment [13], the system named is Trichophyton benhamiae. Description: Antifungal activity against Trichophyton mentagrophytes MUCC 665 after 48 hrs by tube dilution method. It is filed as functional, Arthroderma benhamiae. The gist of the method: (§2)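 Tube dilution MIC as for bacteria (seven concentrations, 200–3.1 […]), with DMSO in place of DMF. Tubes inoculated with fungal culture and incubated 48 h at 37 °C. MIC read from presence or absence of growth.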

In experiment [14] the test system is Trichophyton benhamiae. Briefly: Antifungal activity against Trichophyton mentagrophytes MUCC 665 after 48 hrs by disc diffusion method. It is filed as functional, Arthroderma benhamiae. The gist of the method: (§3)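 Agar well diffusion on plates inoculated with spore suspension in normal saline from cultures on Sabouraud's broth. Wells punched and loaded with test samples or griseofulvin at 10 mg mL^-1, with DMSO as negative control. Incubated 48 h at 37 °C.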
On the technique in general: A growth-free zone around the sample is the usual read-out of agar diffusion tests.

Experiment [15] concerns Candida albicans. Description: Antifungal activity against Candida albicans MUCC 29 after 48 hrs by tube dilution method. Format: functional. The gist of the method: as §2
The nature of experiment [16]: Anthelmintic activity against Megascoplex konkanensis ICARBC 211 assessed as mean death time. Format: functional. The gist of the method:
(§4)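 Earthworms exposed to test suspensions at 2 mg mL^-1 (0.2% w/v), made by triturating compound with Tween 80 (0.5%) and distilled water, then mechanically stirred 30 min. Mebendazole suspension prepared alike as reference. Paralysis and death times recorded; death confirmed by no movement in 50 °C water. Means from triplicate sets.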

Experiment [17] in a line: Anthelmintic activity against Megascoplex konkanensis ICARBC 211 assessed as mean paralyzing time. Format: functional. The gist of the method: as §4
Experiment [18] concerns Bacillus subtilis. Briefly: Antibacterial activity against Bacillus subtilis NCIM 2063 after 18 hrs by tube dilution method. As to conditions: NCIM 2063, 18 h. It is filed as functional. The gist of the method: (§5)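 Tube dilution MIC. Stock diluted in sterile broth to seven concentrations from 200 to 3.1 […]. Each tube inoculated with one loopful of test bacterium and incubated 18 h at 37 °C. MIC read from presence or absence of growth.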

The test system of experiment [19] is Pseudomonas aeruginosa. Description: Antibacterial activity against Pseudomonas aeruginosa NCIM 2034 after 18 hrs by tube dilution method. It is filed as functional. As to conditions: NCIM 2034, 18 h. The gist of the method:
as §5

Experiment [20] relates to Eudrilus. Briefly: Anthelmintic activity against Eudrilus sp. assessed as mean death time. It is filed as functional. The gist of the method: (§6)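 Earthworms exposed to test suspensions at 2 mg mL−1, prepared by triturating compound with Tween 80 (0.5%) and distilled water, stirring 30 min, then diluting to 0.2% w/v. Mebendazole suspension was made the same way. Death was confirmed by moving worms into 50 °C warm water and looking for movement. Mean death time (min) taken from triplicate sets.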

The subject of a further experiment is Aspergillus niger. Description: Antifungal activity against Aspergillus niger MUCC 177 after 48 hrs by disc diffusion method. It is filed as functional. The gist of the method: as §3
Experiment [21] in a line: Growth inhibition of EAC cells at 31.25 ug/mL after 3 hrs. Format: functional. As to conditions: Mus musculus, Ehrlich. The gist of the method: as §1
In experiment [22] the test system is Pontoscolex corethrurus. Briefly: Anthelmintic activity against Pontoscolex corethrurus ICARBC 408 assessed as mean death time. Format: functional. The gist of the method: as §6
The test system of experiment [23] is Staphylococcus aureus. Briefly: Antibacterial activity against Staphylococcus aureus NCIM 2079 after 18 hrs by tube dilution method. As to conditions: NCIM 2079, 18 h. It is filed as functional. The gist of the method: as §5
Experiment [24] has as its system Candida albicans. Briefly: Antifungal activity against Candida albicans MUCC 29 after 48 hrs by disc diffusion method. It is filed as functional. The gist of the method: as §3
Experiment [25] has as its system Microsporum audouinii. Description: Antifungal activity against Microsporum audouinii MUCC 545 after 48 hrs by tube dilution method. It is filed as functional. The gist of the method:
as §2

Experiment [26] can be described thus: Growth inhibition of EAC cells at 62.5 ug/mL after 3 hrs. It is filed as functional. As to conditions: Mus musculus, Ehrlich. The gist of the method: as §1
Experiment [27] deals with Bacillus subtilis. Description: Antibacterial activity against Bacillus subtilis NCIM 2063 after 18 hrs by disc diffusion method. Format: functional. The gist of the method: (§7)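 Modified Kirby-Bauer disc diffusion. Plates inoculated with spore suspension (about 6 × 10⁴ spores mL^-1). Sterile 6 mm paper discs carried test samples at 10 mg mL^-1; ciprofloxacin disc as reference, DMF disc as negative control. Plates held 18 h at 37 °C. Inhibition zone diameters (mm) averaged over triplicate sets.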

The test system of experiment [28] is Microsporum audouinii. Description: Antifungal activity against Microsporum audouinii MUCC 545 after 48 hrs by disc diffusion method. It is filed as functional. The gist of the method: as §3
Experiment [29] relates to Escherichia coli. Description: Antibacterial activity against Escherichia coli NCIM 2065 after 18 hrs by tube dilution method. It is filed as functional. As to conditions: NCIM 2065, 18 h.
Experiment [30] deals with Escherichia coli. Description: Antibacterial activity against Escherichia coli NCIM 2065 after 18 hrs by disc diffusion method. It is filed as functional. The gist of the method: as §7
Experiment [31] relates to Staphylococcus aureus. Description: Antibacterial activity against Staphylococcus aureus NCIM 2079 after 18 hrs by disc diffusion method. It is filed as functional. The gist of the method:
as §7

For experiment [32], the system named is Pseudomonas aeruginosa. Briefly: Antibacterial activity against Pseudomonas aeruginosa NCIM 2034 after 18 hrs by disc diffusion method. It is filed as functional. The gist of the method:
as §7

Experiment [33] relates to Pontoscolex corethrurus. Description: Anthelmintic activity against Pontoscolex corethrurus ICARBC 408 assessed as mean paralyzing time. It is filed as functional. The gist of the method:
as §4

Experiment [34] relates to Eudrilus. Description: Anthelmintic activity against Eudrilus sp. assessed as mean paralyzing time. It is filed as functional. The gist of the method: as §4

≈ marks a conversion by molar mass, not a printed value. Residues, ends and D or L forms follow the SMILES beside them. *: point of attachment. X1 = Cc1cc2nc(-c3ccc(O)c(C(=O)*)c3)[nH]c2cc1C

The inhibition is the percentage by which the read-out fell short of the control. Broadly, the CC50 is the concentration that lowers cell viability or growth by half. A word on the MIC: it is the lowest concentration that inhibits growth of the organism. Read a low MIC as greater potency.

`O=c1[nH]cc(F)c(=O)[nH]1` [FLUOROURACIL] showed an inhibition at 31.25 µg/mL in experiment [1] of 100%. Besides, the inhibition at 3.91 µg/mL in experiment [2] stood at 17.9%; in experiment [11] it was 42.1%. Also, the inhibition at 250 µg/mL in experiment [3] worked out at 100%. Also, the inhibition at 7.81 µg/mL in experiment [4] stood at 32.1%; in experiment [9], 65.8%. The CC50 in experiment [5] was 90.5 µM; in experiment [6], 37.4 µM. The figures for the inhibition at 15.63 µg/mL in [7] and in experiment [8] were 73.7% and 60.7%, respectively. In addition, in experiment [10], at 62.5 µg/mL the inhibition was 100%. The inhibition at 500 µg/mL in experiment [12] stood at 100%.

For `Cc1cc2nc(-c3ccc(O)c(C(=O)NCC(=O)N[C@@H](Cc4c[nH]c5ccccc45)C(=O)NCC(=O)N[C@@H](Cc4cnc[nH]4)C(=O)O)c3)[nH]c2cc1C` (X1-GWGH-OH), the results for the inhibition at 31.25 µg/mL in experiment [1] and in [21] were 100% and 92.8%, respectively. Moreover, the MIC with Trichophyton benhamiae [13] stood at 6 µg/mL (≈ 8.34 µM); with Candida albicans [15], 6 µg/mL (≈ 8.34 µM); in the experiment on Bacillus subtilis [18], 6 µg/mL (≈ 8.34 µM); in the experiment with Pseudomonas aeruginosa [19] it was 6 µg/mL (≈ 8.34 µM); in the experiment on Staphylococcus aureus [23], 12.5 µg/mL (≈ 17.4 µM); with Microsporum audouinii [25] it was 6 µg/mL (≈ 8.34 µM). Also, the MIC against Escherichia coli [29] was 12.5 µg/mL (≈ 17.4 µM). The “inhibition zone (IZ)” value in the experiment on Trichophyton benhamiae [14] came to 16 mm; in the experiment with Aspergillus niger it was 16 mm; in the experiment on Candida albicans [24] it was 20 mm; in the experiment on Bacillus subtilis [27], 14 mm; with Microsporum audouinii [28] it was 11 mm; in the experiment on Escherichia coli [30], 18 mm. For the same compound, the “inhibition zone (IZ)” value in the experiment with Staphylococcus aureus [31] is given as 10 mm; with Pseudomonas aeruginosa [32], 24 mm. Besides, the figures for the TIME in experiment [16] and in [17] were 0.289 h and 0.155 h, respectively. In addition, the inhibition at 3.91 µg/mL in experiment [2] was determined as 10.7%; in experiment [11], 44.7%. Moreover, the inhibition at 7.81 µg/mL in experiment [4] was found to be 46.4%; in experiment [9], 60.5%. Moreover, the results for the CC50 in experiment [5] and in [6] were 12 µM and 6.15 µM, respectively. Besides, the Time in the experiment with Eudrilus [20] was determined as 19.83 min; in the experiment with Pontoscolex corethrurus [22], 24.52 min; in the experiment on Pontoscolex corethrurus [33], 12.22 min; in the experiment with Eudrilus [34] it was 10.89 min. Moreover, the inhibition at 15.63 µg/mL amounted to 81.6% in experiment [7] and 75% in experiment [8]. The inhibition at 62.5 µg/mL in [26] and in [10] was 100% in each case.

These data come from ChEMBL document CHEMBL1146375, “Synthetic studies on novel benzimidazolopeptides with antimicrobial, cytotoxic and anthelmintic potential” (2007).
